From ChEMBL document CHEMBL1122840, “SAR studies in the field of calcium(II) antagonists. Effect of modifications at the tetrasubstituted carbon of verapamil-like compounds” (1985) come the findings set out here.

The structures appear in SMILES notation.

The species entered for assay [1] is Cavia porcellus. The experiment in a line: Coronary perfusion pressure of isolated guinea pig heart at dose 0.005 (ug/heart). The assay is classed as functional. The method, boiled down:
(§1)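 Heart perfused via an aortic inflow cannula; coronary perfusion pressure was recorded in that cannula with a pressure transducer. After 30-min stabilization, drug dissolved in perfusion liquid was injected through a side arm over 1 min, at constant volume. Six preparations per compound; mean, SE and percent of basal value were calculated for each dose.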

The species named for assay [2] is Cavia porcellus. The experiment in a line: Coronary perfusion pressure of isolated guinea pig heart at dose 0.05 (ug/heart). The assay is classed as functional. Put shortly: as §1
The species named for assay [3] is Cavia porcellus. Put plainly: Coronary perfusion pressure of isolated guinea pig heart at dose 0.5 (ug/heart). Format: functional. Put shortly:
as §1

Assay [4] is filed under the species Cavia porcellus. The experiment in a line: Coronary perfusion pressure of isolated guinea pig heart at dose 5 (ug/heart). Format: functional. Put shortly: as §1
The species named for assay [5] is Cavia porcellus. The experiment in a line: Left ventricular pressure of isolated guinea pig heart at dose 0.005 (ug/heart). The assay is classed as functional, Cardiac ventricle. Put shortly:
(§2)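 Perfused heart, 30-min stabilization, then a 1-min constant-volume injection of drug dissolved in perfusion liquid via a side arm of the aortic inflow cannula. Six preparations per compound; mean, SE and percent of basal value were calculated for each dose.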

The species entered for assay [6] is Cavia porcellus. The experiment in a line: Left ventricular pressure of isolated guinea pig heart at dose 0.05 (ug/heart). Format: functional, Cardiac ventricle. Put shortly:
as §2

The species entered for assay [7] is Cavia porcellus. Put plainly: Left ventricular pressure of isolated guinea pig heart at dose 0.5 (ug/heart). The assay is classed as functional, Cardiac ventricle. Put shortly: as §2
Assay [8] is filed under the species Cavia porcellus. Put plainly: Left ventricular pressure of isolated guinea pig heart at dose 5 (ug/heart). Format: functional, Cardiac ventricle. The method, boiled down: as §2
The species named for assay [9] is Cavia porcellus. Put plainly: Heart rate of isolated guinea pig heart at dose 0.005 (ug/heart). The assay is classed as functional. Put shortly: (§3)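 Rate was derived from the left ventricular pressure tracing of the perfused heart. Drug dissolved in perfusion liquid was given as a 1-min side-arm injection into the aortic inflow cannula after 30-min stabilization, at constant volume. Six preparations per compound; values expressed as mean, SE and percent of basal for each dose.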

For assay [10], the species on record is Cavia porcellus. Put plainly: Heart rate of isolated guinea pig heart at dose 0.05 (ug/heart). The assay is classed as functional. Put shortly: as §3
For assay [11], the species on record is Cavia porcellus. The experiment in a line: Heart rate of isolated guinea pig heart at dose 0.5 (ug/heart). Format: functional. Put shortly:
as §3

The species entered for assay [12] is Cavia porcellus. The experiment in a line: Heart rate of isolated guinea pig heart at dose 5 (ug/heart). The assay is classed as functional. Put shortly: as §3
Assay [13] is filed under the species Cavia porcellus. Put plainly: Coronary perfusion pressure of isolated guinea pig heart at dose 5 ug/heart). The assay is classed as functional. Put shortly:
as §1

For `COc1ccc(CCN(C)CCCC(c2ccccc2)c2ccccc2)cc1OC.O=C(O)C(=O)O`, the CPP in assay [1] was found to be 48 mmHg; in assay [2], 48 mmHg; in assay [3], 48.7 mmHg; in assay [4], 47.3 mmHg. The LVP in [5] came to 67.5 mmHg; in [6], 67.5 mmHg; in assay [7], 67.4 mmHg; in assay [8], 66.7 mmHg. Also, the HR in assay [9], in [10], in assay [11] and in assay [12] was 152 beats min-1 each time.
Regarding `COc1ccc(CCN(C)CCCC2(C#N)c3ccccc3-c3ccccc32)cc1OC.[O-][Cl+3]([O-])([O-])O`, the CPP in assay [1] was 47.7 mmHg; in assay [2], 45.2 mmHg; in assay [3] it was 45 mmHg; in assay [13] it was 43.8 mmHg. Further, the LVP in [5] is reported as 47.2 mmHg; in assay [6] it was 41.8 mmHg; in assay [7] it was 38.7 mmHg; in [8], 38.5 mmHg. The HR in [9] is 213 beats min-1; in assay [10] it was 208 beats min-1; in [11], 203 beats min-1; in [12] it was 194.8 beats min-1.
Take `COc1ccc(CCN(C)CCCC2(C#N)c3ccccc3-c3ccccc32)cc1OC.O=C(O)C(=O)O`: the CPP in assay [1] worked out at 44.2 mmHg; in [2] it was 42 mmHg; in assay [3], 42 mmHg; in assay [4], 41.2 mmHg. Besides, the LVP in [5] turned out to be 43.3 mmHg; in assay [6] it was 41.7 mmHg; in assay [7] it was 41.3 mmHg; in assay [8], 39.5 mmHg. Also, the HR in assay [9] amounted to 211.5 beats min-1; in [10], 209.7 beats min-1; in [11] it was 206 beats min-1; in assay [12], 205 beats min-1.
Regarding `COc1ccc(CCN(C)CCC=C2c3ccccc3-c3ccccc32)cc1OC.O=C(O)C(=O)O`, the CPP in [1] is given as 50 mmHg; in assay [2], 50 mmHg; in assay [3], 51 mmHg; in assay [4], 51 mmHg. In addition, the LVP in [5] was determined as 53 mmHg; in assay [6], 53 mmHg; in assay [7], 54 mmHg; in assay [8], 54 mmHg. Further, the HR in assay [9] is reported as 210 beats min-1; in [10] it was 210 beats min-1; in assay [11], 208 beats min-1; in assay [12], 208 beats min-1.
In the case of `COc1ccc(CCN(C)CCCC(C#N)(c2ccccc2)c2ccccc2)cc1OC.[O-][Cl+3]([O-])([O-])O`, the CPP in assay [1] came out at 73 mmHg; in assay [2] it was 72.6 mmHg; in [3] it was 71.2 mmHg; in assay [4], 68.7 mmHg. Besides, the LVP is 31.6 mmHg in [5], 28.6 mmHg in assay [6], 27.8 mmHg in assay [7] and 26.8 mmHg in assay [8]. Besides, the HR turned out to be 162 beats min-1 in assay [9], 160.2 beats min-1 in assay [10], 159.8 beats min-1 in assay [11] and 158.3 beats min-1 in assay [12].
Regarding `COc1ccc(CCN(C)CCCC(c2ccccc2)(c2ccccc2)C(C)C)cc1OC.O=C(O)C(=O)O`, the CPP was 46.3 mmHg in assay [1], 50 mmHg in assay [2], 49.3 mmHg in assay [3] and 49.3 mmHg in [4]. Moreover, the LVP is on record as 74.3 mmHg in assay [5], 65.3 mmHg in [6], 66.7 mmHg in assay [7] and 65.3 mmHg in assay [8]. Besides, the HR in assay [9] was found to be 155.3 beats min-1; in [10] it was 154.7 beats min-1; in [11] it was 150 beats min-1; in assay [12] it was 150.7 beats min-1.
As for `COc1ccc(CCN(C)CCCC2c3ccccc3-c3ccccc32)cc1OC.O=C(O)C(=O)O`, the CPP in assay [1] is reported as 52 mmHg; in assay [2], 52 mmHg; in assay [3], 56 mmHg; in assay [4] it was 51.3 mmHg. Moreover, the LVP was determined as 88.5 mmHg in [5], 89.5 mmHg in [6], 91.2 mmHg in assay [7] and 89.3 mmHg in [8]. The HR in [9] is on record as 150 beats min-1; in assay [10], 150 beats min-1; in assay [11], 150 beats min-1; in assay [12] it was 149.3 beats min-1.
As for `COc1ccc(CCN(C)CCC=C(c2ccccc2)c2ccccc2)cc1OC.O=C(O)C(=O)O`, the CPP in [1] worked out at 48 mmHg; in assay [2] it was 51 mmHg; in assay [3], 47.3 mmHg; in assay [4], 47.3 mmHg. Also, the LVP in assay [5] is 75.7 mmHg; in assay [6], 75.3 mmHg; in [7], 75.7 mmHg; in [8], 75.7 mmHg. Further, the HR in [9], in assay [10], in assay [11] and in assay [12] was 150 beats min-1 throughout.
Take `COc1ccc(CCN(C)CCCC2(C(C)C)c3ccccc3-c3ccccc32)cc1OC.O=S(=O)(O)O`: the CPP in assay [1] is recorded as 76.4 mmHg; in [2], 78.6 mmHg; in assay [3], 78.4 mmHg; in assay [4], 78.4 mmHg. Also, the LVP in [5] is recorded as 38.4 mmHg; in assay [6], 38 mmHg; in [7], 37 mmHg; in assay [8] it was 36 mmHg. The HR in [9] is 211 beats min-1; in [10], 209 beats min-1; in assay [11], 207 beats min-1; in assay [12], 204.4 beats min-1.
Consider `COc1ccc(CCN(C)CCCC(C#N)(c2ccc(OC)c(OC)c2)C(C)C)cc1OC` (configuration not stated) [VERAPAMIL], for which the CPP came to 51.7 mmHg in assay [1], 50.3 mmHg in assay [2], 49.7 mmHg in [3] and 48.8 mmHg in assay [4]. Moreover, the LVP in [5] is on record as 25.7 mmHg; in assay [6] it was 24 mmHg; in [7] it was 21.5 mmHg; in assay [8], 13 mmHg. In addition, the HR in assay [9] is on record as 210 beats min-1; in [10] it was 203.8 beats min-1; in assay [11], 200.3 beats min-1; in [12], 188 beats min-1.
Turning to `COc1ccc(CCN(C)C/C=C/C2(C(C)C)c3ccccc3-c3ccccc32)cc1OC.O=S(=O)(O)O`, the CPP in assay [1] is on record as 83.8 mmHg; in assay [2], 82.4 mmHg; in assay [3], 77 mmHg; in [4], 74.4 mmHg. Moreover, the LVP is reported as 43.2 mmHg in [5], 43.2 mmHg in [6], 44 mmHg in [7] and 43.2 mmHg in [8]. For the same compound, the HR in assay [9] worked out at 182.6 beats min-1; in assay [10], 177.8 beats min-1; in assay [11], 180.6 beats min-1; in [12], 176.6 beats min-1.
